Activity calls are given as the source filed them. The rule behind the calls is not given here.
Columns and labels:
[1] = biological target: T1, Adrenergic receptor alpha-2 (Rattus norvegicus, UniProt P22086+P19328+P22909); assay: In vitro inhibitory activity against alpha-2 adrenergic receptor from rat brain minus cerebellum using [3H]clonidine as radioligand; type: tissue-based
T1 sequence (P22086 whole entry): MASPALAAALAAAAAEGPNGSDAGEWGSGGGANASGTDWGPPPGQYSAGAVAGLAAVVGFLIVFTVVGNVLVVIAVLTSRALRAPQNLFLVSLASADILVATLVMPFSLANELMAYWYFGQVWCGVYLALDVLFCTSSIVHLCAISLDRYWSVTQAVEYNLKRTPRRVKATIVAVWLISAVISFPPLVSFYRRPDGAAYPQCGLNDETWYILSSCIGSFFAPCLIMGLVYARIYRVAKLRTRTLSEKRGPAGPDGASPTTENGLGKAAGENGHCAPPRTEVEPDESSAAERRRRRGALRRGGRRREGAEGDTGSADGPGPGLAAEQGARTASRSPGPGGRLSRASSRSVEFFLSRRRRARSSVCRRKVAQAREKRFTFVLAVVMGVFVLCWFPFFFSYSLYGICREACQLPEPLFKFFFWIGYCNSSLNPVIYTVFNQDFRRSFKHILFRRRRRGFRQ
T1 sequence (P19328 whole entry): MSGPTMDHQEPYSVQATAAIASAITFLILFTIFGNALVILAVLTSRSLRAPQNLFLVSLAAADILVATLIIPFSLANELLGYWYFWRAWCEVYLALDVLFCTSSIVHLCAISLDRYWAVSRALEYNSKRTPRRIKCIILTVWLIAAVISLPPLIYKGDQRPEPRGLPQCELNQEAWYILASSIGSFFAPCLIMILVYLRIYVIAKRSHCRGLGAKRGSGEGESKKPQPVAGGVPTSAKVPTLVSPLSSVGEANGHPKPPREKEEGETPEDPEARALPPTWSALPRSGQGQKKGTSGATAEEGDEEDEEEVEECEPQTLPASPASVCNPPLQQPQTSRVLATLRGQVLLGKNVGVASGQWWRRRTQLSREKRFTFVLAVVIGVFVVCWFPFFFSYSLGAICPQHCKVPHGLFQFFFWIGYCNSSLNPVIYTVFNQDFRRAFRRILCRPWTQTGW
T1 sequence (P22909 whole entry): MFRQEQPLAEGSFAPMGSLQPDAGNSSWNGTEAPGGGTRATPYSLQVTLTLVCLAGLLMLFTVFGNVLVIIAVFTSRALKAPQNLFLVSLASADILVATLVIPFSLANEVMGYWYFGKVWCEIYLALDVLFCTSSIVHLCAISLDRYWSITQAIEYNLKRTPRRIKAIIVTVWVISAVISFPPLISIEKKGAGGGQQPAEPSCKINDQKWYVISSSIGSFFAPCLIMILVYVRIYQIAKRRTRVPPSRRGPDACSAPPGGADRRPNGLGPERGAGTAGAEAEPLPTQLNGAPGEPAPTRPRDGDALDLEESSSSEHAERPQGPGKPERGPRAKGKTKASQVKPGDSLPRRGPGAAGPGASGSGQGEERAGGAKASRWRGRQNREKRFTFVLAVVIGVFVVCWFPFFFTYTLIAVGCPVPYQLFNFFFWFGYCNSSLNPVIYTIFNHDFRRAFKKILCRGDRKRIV
Summary of the method: (§1)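 Displacement binding on brain homogenates as earlier described; four to six test concentrations typically, each incubated in triplicate. IC50 in nM derived by appropriately weighted regression analysis.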

[2] = biological target: Serotonin (5-HT) receptor; assay: In vitro inhibitory activity against serotonin receptor from rat frontal cortex using [3H]spiperone as radioligand; type: tissue-based
Dopamine receptor [3] = biological target: T2, Dopamine receptor (Bos taurus, UniProt Q95136+P20288); assay: In vitro inhibitory activity against dopamine receptor from calf caudate using [3H]dopamine as radioligand; type: protein assay; summary of the method: as §1
Rattus norvegicus [4] = assay: In vivo inhibitory activity against basal prolactin in male rat after subcutaneous administration; type: functional; settings: sc, read-out: ID50 (the source's name)
Summary of the method: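 Male rats given one subcutaneous injection and decapitated 4 h later; trunk blood serum collected. One to three groups of three rats per dose, sera of three rats pooled equally. Prolactin measured by double-antibody RIA, expressed against NIH rat Prl RP-1 standard. Dose giving 50% serum prolactin reduction estimated graphically.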

Rattus norvegicus [5] = assay: In vivo inhibitory activity against ovum implantation in female rat after subcutaneous administration; type: functional; settings: sc, read-out: ID50 (the source's name)
Summary of the method: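 Adult proestrus Ivanovas female rats mated with fertile males; sperm-positive females randomised next morning (day 1), 4-10 per group. Single subcutaneous dose on day 5; killed day 12, uteri inspected for fetuses or implantation sites, absence counted as inhibition.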

[6] = biological target: Serotonin (5-HT) receptor; assay: In vitro inhibitory activity against serotonin receptor from whole rat brain using [3H]5-HT as radioligand
[7] = biological target: T3, Adrenergic receptor alpha-1 (Rattus norvegicus, UniProt P15823+P23944+P43140); assay: In vitro inhibitory activity against alpha-1 adrenergic receptor from whole rat brain using [3H]WB-4101 as radioligand; summary of the method: as §1
T3 sequence (P15823 whole entry): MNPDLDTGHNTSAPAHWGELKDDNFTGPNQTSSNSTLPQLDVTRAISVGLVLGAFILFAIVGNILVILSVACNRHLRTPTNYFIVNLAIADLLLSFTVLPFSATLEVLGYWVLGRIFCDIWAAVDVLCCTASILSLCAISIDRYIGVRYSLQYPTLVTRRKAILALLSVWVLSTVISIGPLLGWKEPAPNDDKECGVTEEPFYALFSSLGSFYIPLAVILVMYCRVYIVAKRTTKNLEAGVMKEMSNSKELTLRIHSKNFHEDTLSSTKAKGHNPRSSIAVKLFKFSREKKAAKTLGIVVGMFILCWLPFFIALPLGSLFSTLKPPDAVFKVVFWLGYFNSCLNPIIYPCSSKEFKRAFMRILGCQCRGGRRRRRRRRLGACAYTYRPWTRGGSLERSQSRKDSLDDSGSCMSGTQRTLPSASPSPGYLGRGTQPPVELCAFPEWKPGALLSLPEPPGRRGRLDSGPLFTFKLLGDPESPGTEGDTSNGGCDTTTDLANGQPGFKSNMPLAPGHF
T3 sequence (P23944 whole entry): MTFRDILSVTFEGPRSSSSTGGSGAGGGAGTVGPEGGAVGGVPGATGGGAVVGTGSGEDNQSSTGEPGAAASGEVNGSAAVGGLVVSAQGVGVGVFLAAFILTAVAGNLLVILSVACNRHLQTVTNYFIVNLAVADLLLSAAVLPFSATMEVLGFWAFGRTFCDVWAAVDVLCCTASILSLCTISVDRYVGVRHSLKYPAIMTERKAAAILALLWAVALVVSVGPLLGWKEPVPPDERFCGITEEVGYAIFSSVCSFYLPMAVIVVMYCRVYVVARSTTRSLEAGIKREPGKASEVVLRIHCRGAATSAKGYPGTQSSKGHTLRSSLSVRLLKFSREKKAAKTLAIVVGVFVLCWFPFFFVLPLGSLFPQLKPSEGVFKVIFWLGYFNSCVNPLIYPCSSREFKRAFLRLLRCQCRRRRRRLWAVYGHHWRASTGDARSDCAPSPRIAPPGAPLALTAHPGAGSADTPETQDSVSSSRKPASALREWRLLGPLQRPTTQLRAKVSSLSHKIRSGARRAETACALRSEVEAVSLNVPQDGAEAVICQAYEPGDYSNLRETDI
T3 sequence (P43140 whole entry): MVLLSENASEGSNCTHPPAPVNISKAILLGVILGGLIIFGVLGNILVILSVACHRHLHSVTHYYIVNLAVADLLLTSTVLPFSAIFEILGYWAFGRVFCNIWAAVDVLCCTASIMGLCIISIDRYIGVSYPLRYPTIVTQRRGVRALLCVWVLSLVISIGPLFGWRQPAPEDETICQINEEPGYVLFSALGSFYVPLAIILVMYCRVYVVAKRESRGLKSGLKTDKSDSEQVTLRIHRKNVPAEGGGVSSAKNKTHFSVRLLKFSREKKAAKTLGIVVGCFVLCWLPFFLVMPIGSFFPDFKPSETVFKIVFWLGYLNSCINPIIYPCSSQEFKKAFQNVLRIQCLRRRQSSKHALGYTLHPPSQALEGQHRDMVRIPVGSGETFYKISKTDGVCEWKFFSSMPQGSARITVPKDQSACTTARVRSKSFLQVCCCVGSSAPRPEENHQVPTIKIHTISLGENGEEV

Rattus norvegicus [8] = assay: In vivo inhibitory against lactation in female rat after peroral administration; type: functional; settings: po, read-out: ID50 (the source's name)
Summary of the method: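 […] rats dosed once daily from day 5 to 8. Nursing behaviour checked daily; dams losing more than two pups excluded.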

Dopamine receptor [9] = biological target: T2, Dopamine receptor; assay: In vitro inhibitory activity against dopamine receptor from calf caudate using [3H]spiperone as radioligand; type: protein assay; summary of the method: as §1
Rattus norvegicus [10] = assay: In vivo against inhibitory against lactation in female rat after peroral administration; i = No effect; type: functional, organism-based
Rattus norvegicus [11] = assay: In vivo inhibitory activity against ovum implantation in female rat after subcutaneous administration; i = No effect; type: functional, organism-based
Summary of the method: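 Adult proestrus Ivanovas female rats paired with males of proven fertility; sperm-positive next morning (day 1), randomised 4-10 per group. Single sc dose on day 5; killed day 12, uteri inspected for fetuses or implantation sites, none counting as inhibited.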

| Structure (SMILES) | IC50 [1] [nM] | IC50 [2] [nM] | IC50 (Dopamine receptor [3]) [nM] | ED50 (Rattus norvegicus [4]) [mg/kg] | ED50 (Rattus norvegicus [5]) [mg/kg] | IC50 [6] [nM] | IC50 [7] [nM] | ED50 (Rattus norvegicus [8]) [mg/kg] | IC50 (Dopamine receptor [9]) [nM] | ID50 (Rattus norvegicus [10]) | ID50 (Rattus norvegicus [11]) |
| --- | --- | --- | --- | --- | --- | --- | --- | --- | --- | --- | --- |
| CCCN1C[C@@H](CSC)C[C@@H]2Cc3c(O)cccc3C[C@H]21 | 250 | 720 | 22 | 0.004 | 0.018 | 2000 | 640 | 0.058 | 60 | – | – |
| CN1CCc2cccc3c2[C@H]1Cc1ccc(O)c(O)c1-3 [APOMORPHINE] | – | – | – | – | – | > 10000 | – | – | – | inactive | inactive |
| CCN(CC)S(=O)(=O)N[C@H]1C[C@@H]2c3cccc4[nH]cc(c34)C[C@H]2N(C)C1 [ETISULERGINE] | – | – | – | – | 0.028 | > 5000 | – | 0.19 | – | – | – |
| CCCN1C[C@H](CSC)C[C@@H]2c3cccc4[nH]cc(c34)C[C@H]21 [PERGOLIDE] | – | 140 | – | 0.0013 | 0.021 | 385 | 550 | – | – | – | – |
| CCCN1CC(NS(=O)(=O)N(CC)CC)CC2Cc3c(O)cccc3CC21 (stereo not drawn) [QUINAGOLIDE] | – | – | – | 0.005 | 0.017 | – | – | 0.03 | – | – | – |

— ChEMBL document CHEMBL1122961 (J Med Chem, 1985)
